Results taken from ChEMBL document CHEMBL3526089, “Selective mechanism-based inactivation of CYP3A4 by CYP3cide (PF-04981517) and its utility as an in vitro tool for delineating the relative roles of CYP3A4 versus CYP3A5 in the metabolism of drugs” (Drug Metab Dispos, 2012).

Key:
Type in all cases: ADME
[1] = biological target: T1, CYP3A (Homo sapiens, UniProt P08684+P20815+P24462+Q9HB55); assay: Time dependent inhibition of human CYP3A midazolam 1'-hydroxylase activity assessed as decrease in enzyme activity at 1 uM preincubated for 30 mins by IC25-shift assay; conditions: probe midazolam (1'-hydroxylation)
Outline: (§1)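 IC25-shift assay. Pooled HLMs or recombinant CYP3A4/3A5/3A7 were preincubated 30 min at 37°C with CYP3cide, with or without NADPH (1.3 mM) (N=2). Mixture diluted 10-fold into probe substrate (~KM) at 37°C. Metabolites analysed by LC/MS/MS. Readout: % decrease in activity vs control.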

[2] = biological target: CYP3A7 (Homo sapiens, UniProt P24462); assay: Time dependent inhibition of midazolam 1'-hydroxylase activity of human recombinant CYP3A7 harboring human P450 oxidoreductase and b5 assessed as decrease in enzyme activity at 100 uM preincubated for 30 mins by IC25-shift assay; conditions: recombinant CYP3A7 with human P450 oxidoreductase and b5, probe midazolam (1'-hydroxylation); outline: as §1
[3] = Fraction unbound in human liver microsomes at 0.8 mg/ml
[4] = biological target: T2, Cytochrome P450 3A4 (Homo sapiens, UniProt P08684); assay: Drug metabolism assessed as human recombinant CYP3A4 in presence of human P450 oxidoreductase and b5-mediated (4-(1-methyl-4-((S)-3-(piperidin-1-yl)pyrrolidin-1-yl)-1H-pyrazolo[3,4-d]pyrimidin-3-yl)-5-p-tolyl-1H-pyrazol-1-yl)methanol formation at 10 uM by HPLC-MS analysis in presence of NADPH; conditions: recombinant enzyme
Outline: (§2)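 Recombinant CYP3A4 or CYP3A5 (50 pmol/ml final) added, without preincubation, to 10 µM CYP3cide with NADPH (final 1 mM) in 100 mM phosphate pH 7.4. Trapping incubations also held 200 µM KCN or 5 mM GSH (final). Incubated 1 h at 37°C, quenched with acetonitrile, dried, reconstituted. Metabolites analysed by LC/Orbitrap ESI-MS.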

[5] = biological target: CYP3A5 (Homo sapiens, UniProt P20815); assay: Time dependent inhibition of testosterone 6beta-hydroxylase activity of human recombinant CYP3A5 in presence of human P450 oxidoreductase and b5 assessed as decrease in enzyme activity at 2 uM preincubated for 30 mins by IC25-shift assay; conditions: recombinant CYP3A5 with human P450 oxidoreductase and b5, probe testosterone (6beta-hydroxylation); outline: as §1
[6] = biological target: T3, Cytochrome P450 3A5 (Homo sapiens, UniProt P20815); assay: Reversible inhibition of testosterone 6beta-hydroxylase activity of human recombinant CYP3A5 in presence of human P450 oxidoreductase and b5
Outline: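 Recombinant CYP3A5 expressed in baculovirus, with P450 oxidoreductase and cytochrome b5 (P450:POR:b5 1:13:7). Enzyme at 0.010 mg/ml for midazolam 1'-hydroxylase and 0.020 mg/ml for testosterone 6β-hydroxylase. Each substrate at its experimentally derived KM. IC50 determined in duplicate.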

[7] = biological target: T3, Cytochrome P450 3A5; assay: Drug metabolism assessed as human recombinant CYP3A5 in presence of human P450 oxidoreductase and b5-mediated (4-(1-methyl-4-((S)-3-(piperidin-1-yl)pyrrolidin-1-yl)-1H-pyrazolo[3,4-d]pyrimidin-3-yl)-5-p-tolyl-1H-pyrazol-1-yl)methanol formation at 10 uM by HPLC-MS analysis in presence of NADPH; conditions: recombinant enzyme; outline: as §2
[8] = system: CYP3A5*1/*1; assay: Inhibition of CYP3A5*1/*1 in human liver microsomes assessed as midazolam 1'-hydroxylase activity at 0.56 uM after 10 mins; conditions: liver microsomes (CYP3A5*1/*1 genotype), probe midazolam (1'-hydroxylation)
Outline: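 Genotyped individual HLMs (0.1 mg/ml) preincubated at 37°C with CYP3cide (0–1.3 μM; 10 min in the two-donor study, 5 min in the 30-donor study), with or without 1.3 mM NADPH (N=3). Mixture diluted 20-fold into 23 μM midazolam for 6 min. 1'-OH-midazolam measured. Readout: % of vehicle/no-NADPH control activity.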

[9] = biological target: T4, CYP3A4 (Homo sapiens, UniProt P08684); assay: Irreversible inhibition of human recombinant CYP3A4 harboring human P450 oxidoreductase and b5 assessed as residual midazolam 1'-hydroxylase activity in presence of NADPH relative to control; conditions: recombinant CYP3A4 with human P450 oxidoreductase and b5, probe midazolam (1'-hydroxylation)
[10] = biological target: T1, CYP3A; assay: Reversible inhibition of human CYP3A testosterone 6beta-hydroxylase activity; conditions: probe testosterone (6beta-hydroxylation)
Outline: (§3)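 Reversible IC50 with pooled HLM or recombinant CYP3A7 (with POR and b5), protein 0.010–0.10 mg/ml depending on isoform. Probe substrate at its experimentally derived KM. Metabolite formation measured by LC/MS/MS. IC50 determinations run in duplicate.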

[11] = biological target: T2, Cytochrome P450 3A4; assay: Reversible inhibition of midazolam 1'-hydroxylase activity of human recombinant CYP3A4 harboring human P450 oxidoreductase and b5
Outline: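 IC50 was measured with baculovirus-expressed CYP3A4 plus POR and cytochrome b5 (P450:reductase:b5 1:5:7), with substrate at its experimentally derived KM, in duplicate. Enzyme was 0.010 mg/ml for midazolam 1'-hydroxylation and 0.020 mg/ml for testosterone 6β-hydroxylation.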

[12] = biological target: CYP2C9 (Homo sapiens, UniProt P11712); assay: Time dependent inhibition of human CYP2C9 diclofenac 4'-hydroxylase activity assessed as decrease in enzyme activity at 100 uM preincubated for 30 mins by IC25-shift assay; conditions: probe diclofenac (4'-hydroxylation); outline: as §1
[13] = biological target: T3, Cytochrome P450 3A5; assay: Inhibition of midazolam 1'-hydroxylase activity of human recombinant CYP3A5 harboring human P450 oxidoreductase and b5 assessed as decrease in enzyme activity preincubated for 30 mins by LC-MS/MS analysis
Outline: (§4)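 rCYP3A5 with POR and b5 (0.010 mg/ml for midazolam, 0.020 mg/ml for testosterone) preincubated 30 min at 37°C with 2 µM inhibitor, ±NADPH (1.3 mM), N=2. Mixture then diluted 10-fold into probe substrate at ~KM at 37°C. Activity expressed as percent of control remaining, reported as decrease in activity.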

[14] = biological target: T4, CYP3A4; assay: Time dependent inhibition of midazolam 1'-hydroxylase activity of human recombinant CYP3A4 harboring human P450 oxidoreductase and b5 assessed as decrease in enzyme activity at 0.050 uM preincubated for 30 mins by IC25-shift assay; conditions: recombinant CYP3A4 with human P450 oxidoreductase and b5, probe midazolam (1'-hydroxylation); outline: as §1
[15] = biological target: Cytochrome P450 2C9 (Homo sapiens, UniProt P11712); assay: Reversible inhibition of human CYP2C9 diclofenac 4'-hydroxylase activity; outline: as §3
[16] = Inhibition of CYP3A5*3/*3 in 5 mg/ml of human liver microsomes assessed as midazolam 1'-hydroxylase activity at <2.5 uM after 10 mins
[17] = biological target: T1, CYP3A; assay: Reversible inhibition of human CYP3A felodipine oxidase activity; conditions: probe felodipine (oxidation); outline: as §3
[18] = biological target: T1, CYP3A; assay: Time dependent inhibition of human CYP3A testosterone 6beta-hydroxylase activity assessed as decrease in enzyme activity at 5 uM preincubated for 30 mins by IC25-shift assay; conditions: probe testosterone (6beta-hydroxylation); outline: as §1
[19] = biological target: T3, Cytochrome P450 3A5; assay: Inhibition of testosterone 6beta-hydroxylase activity of human recombinant CYP3A5 in presence of human P450 oxidoreductase and b5 assessed as decrease in enzyme activity preincubated for 30 mins by LC-MS/MS analysis; outline: as §4
[20] = biological target: T3, Cytochrome P450 3A5; assay: Drug metabolism assessed as human recombinant CYP3A5 in presence of human P450 oxidoreductase and b5-mediated 1-((3S)-1-(1-methyl-3-(1-methyl-5-p-tolyl-1H-pyrazol-4-yl)-1H-pyrazolo[3,4-d]pyrimidin-4-yl)pyrrolidin-3-yl)-2,3,4,5-tetrahydropyridinium formation at 10 uM by HPLC-MS analysis in presence of NADPH; conditions: recombinant enzyme; outline: as §2

T3 sequence (P20815 whole entry): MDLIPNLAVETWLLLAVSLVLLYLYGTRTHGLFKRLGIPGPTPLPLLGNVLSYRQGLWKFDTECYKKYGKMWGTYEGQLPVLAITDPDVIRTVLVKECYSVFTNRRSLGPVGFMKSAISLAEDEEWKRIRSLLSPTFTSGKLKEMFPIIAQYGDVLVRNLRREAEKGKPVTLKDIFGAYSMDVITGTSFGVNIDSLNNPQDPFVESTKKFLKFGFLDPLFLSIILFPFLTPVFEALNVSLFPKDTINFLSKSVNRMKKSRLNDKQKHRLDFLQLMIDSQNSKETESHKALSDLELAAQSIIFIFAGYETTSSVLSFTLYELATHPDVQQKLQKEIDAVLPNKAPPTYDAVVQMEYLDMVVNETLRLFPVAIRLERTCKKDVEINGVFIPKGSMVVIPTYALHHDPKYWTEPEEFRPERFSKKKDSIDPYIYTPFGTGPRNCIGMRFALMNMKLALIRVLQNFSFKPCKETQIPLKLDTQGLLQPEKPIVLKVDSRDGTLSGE
T2 sequence (P08684 whole entry): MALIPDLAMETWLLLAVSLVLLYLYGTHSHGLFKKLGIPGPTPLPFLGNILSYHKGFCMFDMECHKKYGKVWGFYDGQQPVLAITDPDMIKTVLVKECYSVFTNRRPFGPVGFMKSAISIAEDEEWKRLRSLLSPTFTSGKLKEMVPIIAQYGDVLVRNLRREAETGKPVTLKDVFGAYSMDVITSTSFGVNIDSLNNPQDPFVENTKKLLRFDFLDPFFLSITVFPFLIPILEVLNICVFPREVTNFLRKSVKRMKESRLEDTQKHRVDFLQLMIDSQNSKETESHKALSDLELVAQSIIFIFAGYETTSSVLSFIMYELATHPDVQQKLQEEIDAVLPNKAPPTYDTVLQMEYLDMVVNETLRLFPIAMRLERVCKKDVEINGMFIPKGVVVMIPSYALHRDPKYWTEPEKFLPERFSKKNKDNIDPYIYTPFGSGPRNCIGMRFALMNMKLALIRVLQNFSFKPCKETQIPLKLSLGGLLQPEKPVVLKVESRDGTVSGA
T4 sequence (P08684 whole entry): as above
Sequence of CYP3A5 (P20815 whole entry): as the sequence (P20815 whole entry) above
Sequence of CYP3A7 (P24462 whole entry): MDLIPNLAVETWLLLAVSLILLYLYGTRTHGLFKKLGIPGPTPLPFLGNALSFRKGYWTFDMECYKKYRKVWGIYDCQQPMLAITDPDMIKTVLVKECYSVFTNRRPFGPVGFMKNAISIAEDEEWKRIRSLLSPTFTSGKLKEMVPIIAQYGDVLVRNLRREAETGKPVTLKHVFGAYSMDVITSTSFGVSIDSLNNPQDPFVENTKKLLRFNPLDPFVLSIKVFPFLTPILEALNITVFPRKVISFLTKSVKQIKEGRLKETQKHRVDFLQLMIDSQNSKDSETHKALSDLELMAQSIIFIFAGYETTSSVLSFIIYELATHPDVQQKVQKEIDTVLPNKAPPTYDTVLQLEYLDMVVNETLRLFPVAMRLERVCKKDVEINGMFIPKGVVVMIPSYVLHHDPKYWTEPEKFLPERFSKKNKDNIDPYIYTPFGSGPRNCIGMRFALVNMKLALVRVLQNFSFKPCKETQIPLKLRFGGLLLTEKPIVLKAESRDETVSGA
Sequence of CYP2C9 (P11712 whole entry): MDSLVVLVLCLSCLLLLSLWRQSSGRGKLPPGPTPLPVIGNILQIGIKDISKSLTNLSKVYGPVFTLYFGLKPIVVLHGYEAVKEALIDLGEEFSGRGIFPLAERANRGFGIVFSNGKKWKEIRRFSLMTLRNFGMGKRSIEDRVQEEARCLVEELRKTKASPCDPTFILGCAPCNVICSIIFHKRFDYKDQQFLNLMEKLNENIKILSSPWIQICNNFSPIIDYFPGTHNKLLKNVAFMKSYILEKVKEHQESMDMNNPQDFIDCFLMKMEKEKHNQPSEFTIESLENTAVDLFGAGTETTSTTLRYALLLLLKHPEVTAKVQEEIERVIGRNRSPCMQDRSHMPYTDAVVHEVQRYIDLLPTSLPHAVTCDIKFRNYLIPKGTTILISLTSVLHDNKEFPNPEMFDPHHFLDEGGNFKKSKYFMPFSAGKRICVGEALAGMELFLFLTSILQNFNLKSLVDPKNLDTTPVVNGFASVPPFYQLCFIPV
Sequence of Cytochrome P450 2C9 (P11712 whole entry): as above

- inhibition at 30 min, 1 µM [1]: 47%
- inhibition at 30 min, 100 µM [2]: 15%
- fraction unbound [3]: 0.56
- Drug metabolism [4]: metabolite_detected
- inhibition at 30 min, 2 µM [5]: 71%
- IC50 [6]: 71000 nM
- Drug metabolism [7]: metabolite_detected
- inhibition at 10 min, 0.56 µM [8]: 23%
- activity [9]: 16%
- IC50 [10]: 1400 nM
- IC50 [11]: 30 nM
- inhibition at 30 min, 100 µM [12]: 5.4%
- Ki [13]: 2000 nM
- inhibition at 30 min, 0.05 µM [14]: 87%
- IC50 [15]: > 100000 nM
- inhibition (INH) [16]: Not Active
- IC50 [17]: 160 nM
- inhibition at 30 min, 5 µM [18]: 53%
- Ki [19]: 1200 nM
- Drug metabolism [20]: metabolite_detected
SMILES: Cc1ccc(-c2c(-c3nn(C)c4ncnc(N5CC[C@H](N6CCCCC6)C5)c34)cnn2C)cc1
